Test results from ChEMBL document CHEMBL3526095, “Characterization of the in vitro and in vivo metabolism and disposition and cytochrome P450 inhibition/induction profile of saxagliptin in human” (Drug Metab Dispos, 2012).

Experiments:
[1] = target: T1, Cytochrome P450 3A5 (Homo sapiens, UniProt P20815); test: Drug metabolism assessed as human CYP3A5-mediated 5-hydroxy saxagliptin formation at 10 uM after 30 mins by LC-MS/MS analysis; type: ADME; settings: recombinant enzyme, 0.5 h
[2] = system: Hepatocyte; test: Induction of CYP1A2 mRNA expression in human hepatocytes assessed as phenacetin O-deethylation up to 25 uM by LC-MS/MS analysis; type: ADME, cell-based
Method in brief: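 Primary hepatocytes from three donors treated once daily for 3 days: saxagliptin 0.2–25 µM, M2 0.2–100 µM, 0.1% DMSO as vehicle. Microsomal activity assayed by LC-MS/MS: phenacetin 100 µM with 0.02 mg/ml protein (CYP1A2), bupropion 250 µM with 0.02 mg/ml (CYP2B6), testosterone 200 µM with 0.01 mg/ml (CYP3A4). mRNA measured by TaqMan qPCR as 2^ΔCT relative to endogenous control and DMSO.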

[3] = target: Cytochrome P450 3A4 (Homo sapiens, UniProt P08684); test: Drug metabolism assessed as human CYP3A4-mediated metabolite formation treated with 10 uM of [14C]saxagliptin after 30 mins by LC-MS/MS analysis; type: ADME; settings: recombinant enzyme, 0.5 h
Chain of Cytochrome P450 3A4 (P08684 whole entry): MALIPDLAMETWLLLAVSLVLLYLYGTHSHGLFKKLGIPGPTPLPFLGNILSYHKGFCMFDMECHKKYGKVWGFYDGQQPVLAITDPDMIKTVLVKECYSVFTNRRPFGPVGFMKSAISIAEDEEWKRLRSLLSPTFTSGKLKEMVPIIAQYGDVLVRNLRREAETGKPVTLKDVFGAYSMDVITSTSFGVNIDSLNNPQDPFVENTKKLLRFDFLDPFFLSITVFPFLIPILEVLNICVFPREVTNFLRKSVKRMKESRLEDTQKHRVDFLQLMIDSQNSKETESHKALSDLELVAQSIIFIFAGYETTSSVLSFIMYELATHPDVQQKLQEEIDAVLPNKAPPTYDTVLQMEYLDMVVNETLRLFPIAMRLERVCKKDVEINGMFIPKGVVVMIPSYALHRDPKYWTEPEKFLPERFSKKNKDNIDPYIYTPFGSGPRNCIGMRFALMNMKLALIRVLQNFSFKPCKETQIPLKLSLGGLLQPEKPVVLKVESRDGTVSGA
Method in brief: (§1)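 Expressed human CYP3A4 or CYP3A5 at 500 pmol/ml, incubated with 10 µM [14C]saxagliptin and 1 mM NADPH in 100 mM phosphate buffer pH 7.4 at 37°C for 30 min. Stopped with ice-cold acetonitrile; analysed by LC-MS/MS and off-line radioanalysis.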

[4] = target: T2, Cytochrome P450 1A2 (Homo sapiens, UniProt P05177); test: Inhibition of CYP1A2 in human liver microsomes assessed as phenacetin O-deethylation after 3 mins by LC-MS/MS analysis in presence of NADPH; type: ADME
T2 sequence (P05177 whole entry): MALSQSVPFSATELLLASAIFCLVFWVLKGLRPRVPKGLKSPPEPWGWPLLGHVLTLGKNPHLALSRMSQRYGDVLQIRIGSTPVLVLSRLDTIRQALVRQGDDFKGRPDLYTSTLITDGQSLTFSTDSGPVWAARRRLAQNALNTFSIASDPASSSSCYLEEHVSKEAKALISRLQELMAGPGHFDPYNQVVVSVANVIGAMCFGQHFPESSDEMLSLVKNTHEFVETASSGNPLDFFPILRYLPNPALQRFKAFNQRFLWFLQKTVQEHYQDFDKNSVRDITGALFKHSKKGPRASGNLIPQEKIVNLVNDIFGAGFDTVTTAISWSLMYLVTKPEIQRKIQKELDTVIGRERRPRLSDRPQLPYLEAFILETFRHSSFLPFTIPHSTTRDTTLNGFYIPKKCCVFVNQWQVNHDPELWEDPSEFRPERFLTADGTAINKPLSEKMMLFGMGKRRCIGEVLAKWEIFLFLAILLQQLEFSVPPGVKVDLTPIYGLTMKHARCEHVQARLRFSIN

[5] = target: T1, Cytochrome P450 3A5; test: Drug metabolism assessed as human CYP3A5-mediated metabolite formation treated with 10 uM of [14C]saxagliptin after 30 mins by LC-MS/MS analysis; type: ADME; settings: recombinant enzyme, 0.5 h; method in brief: as §1

T1 sequence (P20815 whole entry): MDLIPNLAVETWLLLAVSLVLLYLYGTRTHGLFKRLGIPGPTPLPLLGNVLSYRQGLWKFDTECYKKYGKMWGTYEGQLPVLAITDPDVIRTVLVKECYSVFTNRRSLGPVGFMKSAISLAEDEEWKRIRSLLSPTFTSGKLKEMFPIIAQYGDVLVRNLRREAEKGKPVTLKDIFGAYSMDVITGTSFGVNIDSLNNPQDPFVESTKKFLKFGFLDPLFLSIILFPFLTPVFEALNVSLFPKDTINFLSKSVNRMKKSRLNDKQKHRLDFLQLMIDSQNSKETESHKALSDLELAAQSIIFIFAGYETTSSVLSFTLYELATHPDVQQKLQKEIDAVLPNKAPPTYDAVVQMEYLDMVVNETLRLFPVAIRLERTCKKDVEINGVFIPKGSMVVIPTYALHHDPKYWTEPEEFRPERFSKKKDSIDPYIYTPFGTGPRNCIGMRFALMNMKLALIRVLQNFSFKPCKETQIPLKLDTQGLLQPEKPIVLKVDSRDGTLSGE

| SMILES | Drug metabolism [1] | Activity [2] | Drug metabolism [3] | IC50 [4] [µM] | Drug metabolism [5] |
| --- | --- | --- | --- | --- | --- |
| N#C[C@@H]1C[C@@H]2C[C@@H]2N1C(=O)[C@@H](N)C12CC3CC(CC(O)(C3)C1)C2 [SAXAGLIPTIN ANHYDROUS] | metabolite_detected | Not Active |  |  |  |
| N#C[C@@H]1C[C@@H]2C[C@@H]2N1C(=O)[C@@H](N)C12CC3CC(O)(CC(O)(C3)C1)C2 |  |  | metabolite_detected | > 200 | metabolite_detected |
